Published values collected from several papers.
Protocols differ between the studies behind these lines.
Target: Calcium/calmodulin-dependent protein kinase type II subunit gamma (CAMK2G, Homo sapiens, UniProt Q13555)

SMILES | read-out | action | technique | concentration | quantity | value
CC/C(=N\NC(=O)NCc1cccc(O)c1)c1ccc(O)c(C)c1O | enzyme activity | inhibitor | – | 0.1 µM | inhibition | -5.1%
CCCOc1ccc(OC)c(F)c1C(=O)c1ccc(C(=O)N[C@@H]2CNC[C@H]2NC(=O)c2ccc3[nH]ncc3c2)cc1 | enzyme activity | inhibitor | – | 10 µM | remaining activity | 79%
CNC(=O)c1cc(Oc2ccc(NC(=O)Nc3ccc(Cl)c(C(F)(F)F)c3)cc2)ccn1 | cell-free assay | – | – | 10 µM | inhibition | 78%
CC(C)c1ccc(NC(=O)c2cccs2)c(-c2nc3ccccc3[nH]c2=O)c1 | enzyme activity | inhibitor | – | 1 µM | activity vs control | 100%
CNC(=O)Nc1ccc2c(c1)CC[C@@]21OC(=O)N(CC(=O)N(Cc2ccc(F)cc2)[C@@H](C)C(F)(F)F)C1=O | cell-free assay | – | competition with immobilised ligand | 1 µM | remaining binding | 76%
COc1cc(-c2cc(-c3ccc(N4CCNCC4)cc3)cnc2C)cc(OC)c1OC | enzyme activity | inhibitor | – | 0.1 µM | inhibition | 1%
CS(=O)(=O)c1cc(C2(NC(=O)c3cncc4c3cnn4-c3ccc(F)cc3)CC2)ccn1 | cell-free assay | – | competition with immobilised ligand | 1 µM | remaining binding | 72%
CC(C)(C)c1nc(-c2cccc(NS(=O)(=O)c3c(F)cccc3F)c2F)c(-c2ccnc(N)n2)s1 | enzyme activity | inhibitor | radiometric | 1 µM | remaining activity | 102%
CNCc1ccccc1-c1csc([C@H](C)Nc2nc(C)nc3cc(OC)c(OC)cc23)c1 | cell-free assay | – | competition with immobilised ligand | 1 µM | remaining binding | 90%
CCN(CC)c1ccc(C2=NNC(=O)CC2C)cc1[N+](=O)[O-] (centres unmarked) | enzyme activity | inhibitor | – | 10 µM | remaining activity | 119%
O=C(Nc1cnn(-c2csc(C(=O)NC3COC3)c2)c1)Nc1ccccc1Cl | enzyme activity | inhibitor | – | 5 µM | remaining activity | 96.4%
O=C(Nc1nccs1)C(c1cc(F)ccc1O)N1Cc2ccccc2C1=O (centres unmarked) | enzyme activity | inhibitor | – | 1 µM | inhibition | 9%
Nc1ncnc2occ(-c3ccc(NC(=O)Nc4cc(C(F)(F)F)ccc4F)cc3)c12 | cell-free assay | – | – | 20 µM | remaining signal | 71%
C[C@@H]1CCN(C(=O)CC#N)C[C@@H]1N(C)c1ncnc2[nH]ccc12 | cell-free assay | – | – | 0.5 µM | remaining signal | 127%
C[C@@H]1CN(c2cc(-c3nn(C)c4ccc(OC5(C)CC5)cc34)ncn2)C[C@H](C)O1 | cell-free assay | – | competition with immobilised ligand | 1 µM | remaining binding | 90%
Cc1ccc(C(=O)NCc2ccsc2)cc1C#Cc1cn(C(C)C)c2ncnc(N)c12 | enzyme activity | inhibitor | – | 1 µM | activity vs control | 101%
O=C1CCc2cc(Nc3cc(OC4CCOCC4)c([N+](=O)[O-])cc3Cl)ccc2N1 | cell-free assay | – | competition with immobilised ligand | 1 µM | remaining binding | 100%
COc1cc(Cl)c(C(=O)N[C@@H](CN[C@H]2CC[C@@H](N)CC2)Cc2ccc(C#N)cc2)cc1-c1ccc(CN[C@H](C)c2ccc(C)cc2)o1 | enzyme activity | inhibitor | – | 1 µM | remaining activity | 87%
COc1ccc2cc(OCC3(C(=O)O)CN(C(=O)c4ccc(F)cc4)C3)ccc2c1 | cell-free assay | – | competition with immobilised ligand | 1 µM | remaining binding | 100%
N#CCCc1ccc2c(c1)-c1[nH]c3ccc([N+](=O)[O-])cc3c1CC(=O)N2 | cell-free assay | – | – | 0.5 µM | remaining signal | 66%
